Laboratory results published in ChEMBL document CHEMBL5647683 (Oncogene, 2008).

Experiments:
[1] = Inhibition of human EGFR S752_I759del8 mutant expressed in mouse BaF3 cells assessed as reduction in cell survival incubated for 48 hrs by WST assay
[2] = Inhibition of human EGFR L858R-T790M double mutant expressed in mouse BaF3 cells assessed as reduction in cell survival incubated for 48 hrs by WST assay
[3] = Inhibition of human EGFR L747_P753del7insS-T790M mutant expressed in mouse BaF3 cells assessed as reduction in cell survival incubated for 48 hrs by WST assay
[4] = Inhibition of human EGFR S752_I759del8-T790M mutant expressed in mouse BaF3 cells assessed as reduction in cell survival incubated for 48 hrs by WST assay
[5] = Inhibition of human EGFR variant III deletion expressed in mouse BaF3 cells assessed as reduction in cell survival incubated for 48 hrs by WST assay
A-431 [6] = assay: Antitumor activity against human A-431 cells xenografted athymic NMRI-nu/nu female mouse as reduction in tumor volume at 75 mg/kg, po administered daily for 25 days relative to control; type: functional; settings: time 25 day
In short: (§1)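 Female athymic NMRI-nu/nu mice (5–6 weeks, 21–31 g) given 1–5×10⁶ cells into the right flank; MDA-MB-453 tumors started from fresh 2×2×2 mm fragments. At 40–130 mm³, tumors were randomized to weight-based daily oral gavage (10 ml/kg; 1.8% HP-β-CD, 5% acetic acid (10%), 0.5% Natrosol) or vehicle. Caliper measurement 3×/week, volume π/6×L×W². Expressed as cumulative treated/control volume ratio; one-way ANOVA with Dunnett's test.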

A-431 [7] = assay: Antitumor activity against human A-431 cells xenografted athymic NMRI-nu/nu female mouse as reduction in tumor volume at 2x100 mg/kg, po administered daily for 25 days relative to control; type: functional; settings: dose 100 mg/kg, time 25 day; in short: as §1

C#Cc1cccc(Nc2ncnc3cc(OCCOC)c(OCCOC)cc23)c1 [ERLOTINIB]
IC50 [1]: 0.033 µM
IC50 [2]: >10 µM
IC50 [3]: >10 µM
IC50 [4]: >10 µM
IC50 [5]: 0.144 µM

COc1cc2ncnc(Nc3ccc(F)c(Cl)c3)c2cc1OCCCN1CCOCC1 [GEFITINIB]
T/C (A-431 [6]): 46%

CS(=O)(=O)CCNCc1ccc(-c2ccc3ncnc(Nc4ccc(OCc5cccc(F)c5)c(Cl)c4)c3c2)o1 [LAPATINIB]
T/C (A-431 [7]): 32%
